Compound activity deposited in PubChem BioAssay by several laboratories.
Most compounds without a hit are left out; they make up all but 2% or so of the library.
PABP FP inh = blocks human PABP binding to poly(A) RNA; P11940; fluorescence polarization; inhibition, % at 35 µM; hit rate 1% among 290,000;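 also: calls also rest on retests at 20 µM and on dose response follow-up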
PABP1 MLLE inh = blocks PAM2 peptide binding to the PABP1 MLLE domain; inhibition, % at 20 µM; hit rate 0.36% among 360,000; GST-MLLE / FITC-PAM2 fluorescence polarization; P11940; in the data active = inhibition above about 35%, passing the limit was not always enough;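 also: plate controls were DMSO wells with GST-MLLE for no effect and wells lacking GST-MLLE protein for full effect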
FID counter = fluorescent intercalator displacement, NS3 helicase counter-screen; DNA fluorescent intercalator displacement, fluorescence; hit rate 0.17% among 290,000; AID 1845; inhibition, % at 7.9 µM; in the data active = inhibition above about 37%;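 also: 0% = vehicle and 100% = reference compound; higher means more ethidium bromide displaced from hairpin DNA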
NS3 helicase inh = blocks Hepatitis C virus NS3 helicase unwinding | inhibition, % at 10.9 µM | NS3 helicase DNA unwinding, Cy5 molecular beacon fluorescence | AID 1800 | hit rate 0.56% among 290,000;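 active = inhibition above the mean of all tested compounds plus 3 SD, set per campaign, cut at about 35% in these data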;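 also: 0% = DMSO wells and 100% = thioflavine S control wells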
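Material: hepatitis C virus NS3 helicase domain fragment enzyme; measured by: Cy5 fluorescence, 0 and 60 min reads; control set: DMSO and thioflavine S; incubation: 60 min unwinding reaction at 25 °C after ATP addition; read-out basis: % inhibition from 60/0 min fluorescence ratio, DMSO 0%, thioflavine S 100%; repeats: singlicate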
eIF4H FP inh = inhibitors of RNA binding by human eIF4H; Q15056; eIF4H fluorescence polarization binding assay; inhibition, % at 35 µM; hit rate 0.94% among 290,000;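 also: calls also rest on retests at 20 µM and on dose response follow-up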
core dimer inh = HCV core protein dimerization inhibition | TR-FRET GST/Flag-core106 dimerization, 1536-well | inhibition, % at 5 µM | hit rate 0.33% among 300,000;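 active = inhibition above the mean of all tested compounds plus 3 SD, set per screening campaign, cut at about 45% in these data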
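Assay system: tagged HCV core106 pair (GST and Flag); medium: KF-containing HEPES buffer, pH 7.45, DTT, CHAPS, BSA; also added: Eu donor and XL665 acceptor anti-tag antibodies; dosing: 5 µM single dose; timing: compound-protein-antibody incubation 4 h at 22.5 °C; signal: TR-FRET 671 and 617 nm emission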
Active calls of the source: *; ? = inconclusive; · = not tested or not shown; + = active, no number. Unless noted, no rule for the calls is given here.

SMILES	PABP FP inh	PABP1 MLLE inh	FID counter	NS3 helicase inh	eIF4H FP inh	core dimer inh
COc1ccccc1OCCNC(=O)C1CC(=O)N(c2cccc(SC)c2)C1 (centres undefined)	·	-1	·	·	·	4
CCc1ccc(NC(=S)Nc2ccc3[nH]c(=O)[nH]c3c2)cc1	72*	22	-4	-12	1.7*	0
CC1CCCCN1c1nnc(NC(=O)c2cc(-c3ccc(Br)cc3)on2)s1 (centres undefined)	+	-7	-2	3	87*	7
O=C(Oc1cccc2ccccc12)c1cc(Cl)nc2ccccc12	-7	5	-4	2	4	-1
CCN(CCNC(=O)C1CCN(Cc2nc(-c3ccc(Cl)cc3)oc2C)CC1)c1ccccc1	-11	-3	44*	-47	6	2
Cc1nc2ccccc2c(=O)n1/N=C/c1c(O)ccc2oc3c(c12)CCCC3	63*	-4	1	3	22*	14
COc1ccc(S(=O)(=O)N2CN(Cc3ccco3)c3nc4ccccc4nc32)cc1	?	3	-15	4	?	-3
CCN(CC)CCCn1c2c(c(SCC(=O)Nc3ccccc3Cl)nc1=O)CCC2	·	10	·	·	·	-3
CC1(C)S/C(=N/N=C/c2ccco2)NC1=O	121*	-21	6	6	?	-10
CC(C)Oc1ccc(C(=O)NCC(=O)N2CCN(S(=O)(=O)/C=C/c3ccccc3)CC2)cc1	·	2	·	·	·	·
CC1CCC(NC(=O)C2CCN(C(=O)Nc3ccccc3)CC2)CC1 (centres undefined)	·	8	·	·	·	·
Cc1cc(-c2csc(NC(=O)c3ccc(=O)n(C)n3)n2)c(C)n1CC1CCCO1 (centres undefined)	26	14	-20	18	35	53*
CN(C)c1ccc2nc3ccc(=[N+](C)C)cc-3sc2c1	-12	14	74*	31	?	-93
CC(OC(=O)C1CC2CCCC(C1)C2=O)C(=O)Nc1cccc([N+](=O)[O-])c1 (centres undefined)	·	6	·	·	·	·
CN(C(=O)c1ccccc1C(=O)OCC(=O)Nc1cccc(Br)c1)c1ccccc1	·	2	·	·	·	·
CCCN(CC(=O)Nc1cc(C)on1)CC(=O)Nc1ccccc1C	·	-2	·	·	·	·
COc1ccc(CCn2c(=N)c(C(=O)NCc3ccco3)cc3c(=O)n4ccccc4nc32)cc1OC	·	-2	·	·	·	·
CC(C)(C)C(=O)Nc1ccccc1N1CCN(C(=O)c2ccc(Cl)cc2)CC1	1.9*	-5	-39	-17	86*	6
C=C(C)C(=O)Nc1cccc(C2=NOC3(C2)C[C@@H](C(N)=O)N(C(=O)C2(C)CC2)C3)c1 (some centres undefined)	70*	3	·	·	100*	-206
CC(=O)N(CCCN(C)C)Cc1ccccn1	-8	-3	1	-3	3	-3
COc1ccc(NC(=O)c2cc3c(s2)CCC3)cc1S(=O)(=O)N1CCOCC1	27	-3	-17	13	100*	94*
CCCc1nc2sc3c(SCC(=O)NCc4ccco4)ncnc3c2c2c1CCC2	58*	10	-26	27	78*	40
O=C(Nc1ccc(NC(=S)NC(=O)C(c2ccccc2)c2ccccc2)cc1)c1ccccc1	·	10	0	0	·	57*
O=C(CNc1ccccc1)N/N=C/c1cn(-c2ccccc2)nc1-c1ccccc1	67*	-1	-2	-3	+	15
Cc1cccc(NCc2ccccc2)c1	-7	-2	1	-3	-6	-3
SMILES	PABP FP inh	PABP1 MLLE inh	FID counter	NS3 helicase inh	eIF4H FP inh	core dimer inh
CN(CCCn1ccc(NC(=O)OCc2ccccc2)nc1=O)Cc1ccco1	·	-11	·	·	·	·
COc1ccc(/C(O)=C2/C(=O)C(=O)N(c3ccccn3)C2c2ccc(OC)cc2)cc1 (centres undefined)	2	-1	-36	5	-1	·
Cc1ccc(CSCCNS(=O)(=O)c2ccccc2)cc1	121*	8	-19	-3	50*	8
COc1ccc(CNC(=O)CN(Cc2ccc(C)cc2)C(=O)c2csnn2)cc1	2	44*	-29	2	-1	-9
O=C(NC(c1ccc(-c2ccccc2)cc1)c1cnccn1)C1CCN(Cc2cccc(C(F)(F)F)c2)CC1 (centres undefined)	·	3	·	·	·	·
O=S(=O)(Nc1cc(Sc2ncn[nH]2)c(O)c2ccccc12)c1ccccc1	11	-61	3	10	-2	·
O=C(NC1CCCC1)c1ccc2nc[nH]c2c1	2	1	-1	-5	1	-2
NC(=O)c1c(NC(=O)CSc2nnc(-c3ccco3)n2-c2ccccc2)sc2c1CCC2	86*	-9	-24	11	87*	72*
CC1(C)OC2CC3C4CC(F)C5=CC(=O)C=CC5(C)C4(F)C(O)CC3(C)C2(C(=O)CO)O1 (centres undefined)	8	0	-14	-15	-8	2
COc1cc(OC)c2ccc(=O)oc2c1C(CC(=O)N1CCCC(C)C1)c1ccc2c(c1)OCO2 (centres undefined)	27	-13	·	·	71	15
COc1cccc(/C=N/NC(=O)c2ccncc2)c1OC(=O)c1ccc(Br)cc1	?	59*	-47	-14	?	3
CCCCCC(=O)N1CC2(CC)CN(C(=O)CCCCC)CC(CC)(C1)C2=O	92*	-8	-31	3	99*	-1
Cc1cccc(N2CCN(C(=O)c3ccc4nc(-c5ccco5)c(-c5ccco5)nc4c3)CC2C)c1 (centres undefined)	79*	12	-31	30	93*	14
Cc1c(N2C(=O)c3ccc4c5c(ccc(c35)C2=O)CC4)c(=O)n(-c2ccccc2)n1C	71*	3	-4	15	93*	82*
Cc1ccc(NC(=O)CN2C(=O)N/C(=C\c3cccn3-c3cccc(C(=O)O)c3)C2=O)cc1	1.5*	2	-27	18	99*	·
Cc1cc(C)c2nc(-c3ccccn3)cc(C(=O)N3CCCC3)c2c1	9	23	-47	22	8	48*
Cc1ccc2oc(-c3cccc(NC(=O)c4ccc(Br)o4)c3)nc2c1	-2	-4	-2	2	-4	6
CC1CC1C(=O)OCC(=O)Nc1cccc([N+](=O)[O-])c1 (centres undefined)	56*	-1	-1	18	?	0
CCOC(=O)c1ccccc1NC(=O)c1ccc2nc[nH]c2c1	11	-7	-13	-5	10	-6
O=c1cc[nH]c2c(Cl)cccc12	-3	-2	-7	4	5	-8
COc1ccc2c(=O)c3c(=O)n(Cc4ccco4)c(-c4ccco4)nc3oc2c1	80*	8	-8	17	86*	20
Cc1cccc(NC(=S)N(CCCN(C)C)Cc2cc3cc4c(cc3[nH]c2=O)OCO4)c1	9	-112	38*	-2	-2	0
CC(C)c1nnc(SCC(=O)NCCC2=CCCCC2)n1N	5	42*	-5	6	6	2
